Measurements taken from ChEMBL document CHEMBL5154878, “Potent Inhibition of SARS-CoV-2 nsp14 N7-Methyltransferase by Sulfonamide-Based Bisubstrate Analogues” (J Med Chem, 2022).
Active and inactive are the calls of the source. The calls are words filed in the database; no cut-off is given here.

What was measured:
[1] = target: Replicase polyprotein 1ab (Severe acute respiratory syndrome coronavirus 2, UniProt P0DTD1); assay: Inhibition of N7-MTase activity of SARS-CoV-2 N-terminus hexahistidine tag nsp14 expressed in Escherichia coli C2566 using [3H]SAM as substrate incubated for 30 mins in presence of mGpppAC4 synthetic RNA by radioactive filter binding assay
[2] = target: Replicase polyprotein 1ab (Severe acute respiratory syndrome coronavirus 2) (UniProt P0DTD1); assay: Inhibition of N7-MTase activity of SARS-CoV-2 N-terminus hexahistidine tag nsp14 expressed in Escherichia coli C2566 at 5 uM using [3H]SAM as substrate incubated for 30 mins in presence of mGpppAC4 synthetic RNA by filter binding assay relative to control
[3] = Inhibition of N7-MTase activity of SARS-CoV N-terminus hexahistidine tag nsp14 expressed in Escherichia coli C2566 using [3H]SAM as substrate incubated for 30 mins in presence of mGpppAC4 synthetic RNA by radioactive filter binding assay; design: species or system Severe acute respiratory syndrome-related coronavirus
[4] = test system: Severe acute respiratory syndrome coronavirus 2; assay: Binding affinity to SARS-CoV N-terminus hexahistidine tag nsp14 expressed in Escherichia coli C2566 assessed as shift in melting temperature at >2 uM by SYPRO orange dye based thermal shift assay
[5] = target: Replicase polyprotein 1ab (Severe acute respiratory syndrome coronavirus 2) (UniProt P0DTD1); assay: Binding affinity to SARS-CoV-2 N-terminus hexahistidine tag nsp14 expressed in Escherichia coli C2566 assessed as change in melting temperature at 0.5 mM by SYPRO orange dye based thermal shift assay
How it was run: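 nsp14 (freshly purified, 5 μM, in 20 mM Hepes pH 7.5, 150 mM NaCl, ≤5% DMSO) incubated with compound from 500 μM down to 8.4 nM (3-fold serial dilution) plus Sypro Orange 0.00056×. Melt ramp 1 °C per minute, 25–95 °C. Tm from Boltzmann fit; ΔTm taken against DMSO control. Duplicates; Kd from inflection of ΔTm versus concentration.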

[6] = target: Replicase polyprotein 1ab (Severe acute respiratory syndrome coronavirus 2) (UniProt P0DTD1); assay: Inhibition of N7-MTase activity of SARS-CoV-2 N-terminus hexahistidine tag nsp14 expressed in Escherichia coli C2566 assessed as fold change using [3H]SAM as substrate incubated for 30 mins in presence of mGpppAC4 synthetic RNA by radioactive filter binding assay
[7] = Selectivity index, ratio of IC50 for human RNA N7-MTase to IC50 for SARS-CoV-2 nsp14 N7-MTase activity using [3H]SAM as substrate incubated for 30 mins in presence of mGpppAC4 synthetic RNA by radioactive filter binding assay
[8] = Inhibition of human RNA N7-MTase expressed in Escherichia coli measured using [3H]SAM as substrate incubated for 30 mins in presence of mGpppAC4 synthetic RNA by radioactive filter binding assay
Homo sapiens = organism: Homo sapiens; assay: Inhibition of human RNA N7-MTase expressed in Escherichia coli measured upto 50 uM using [3H]SAM as substrate incubated for 30 mins in presence of mGpppAC4 synthetic RNA by radioactive filter binding assay; conditions: DDE = dose-dependent effect

| Structure (SMILES) | IC50 [1] [nM] | inhibition [2] [%] | other results |
| --- | --- | --- | --- |
| Nc1ncnc2c1ncn2[C@@H]1O[C@H](CNS(=O)(=O)c2ccc(Br)c([N+](=O)[O-])c2)[C@@H](O)[C@H]1O | 2900 | 85 |  |
| Nc1ncnc2c1ncn2[C@@H]1O[C@H](CNS(=O)(=O)c2cccc([N+](=O)[O-])c2Cl)[C@@H](O)[C@H]1O | 2100 | 75 | IC50 [3]: 1400 nM |
| Nc1ncnc2c1ncn2[C@@H]1O[C@H](CNS(=O)(=O)c2ccc(C(F)(F)F)cc2[N+](=O)[O-])[C@@H](O)[C@H]1O | 3500 | 60 | IC50 [3]: 3300 nM |
| N#Cc1cccc(S(=O)(=O)NC[C@H]2O[C@@H](n3cnc4c(N)ncnc43)[C@H](O)[C@@H]2O)c1 | 5300 | 80 |  |
| COc1ccc(S(=O)(=O)N(CCCCOC(C)=O)C[C@H]2O[C@@H](n3cnc4c(N)ncnc43)[C@H](O)[C@@H]2O)cc1[N+](=O)[O-] | 80 | 100 |  |
| COc1ccc(S(=O)(=O)NC[C@H]2O[C@@H](n3cnc4c(N)ncnc43)[C@H](O)[C@@H]2O)c([N+](=O)[O-])c1 | 1400 | 70 | IC50 [3]: 2600 nM |
| Nc1ncnc2c1ncn2[C@@H]1O[C@H](CNS(=O)(=O)c2ccc(Cl)cc2)[C@@H](O)[C@H]1O | 13000 | 25 |  |
| COc1ccc(S(=O)(=O)NC[C@H]2O[C@@H](n3cnc4c(N)ncnc43)[C@H](O)[C@@H]2O)cc1[N+](=O)[O-] | 146 | 90 |  |
| CCN(C[C@H]1O[C@@H](n2cnc3c(N)ncnc32)[C@H](O)[C@@H]1O)S(=O)(=O)c1cccc([N+](=O)[O-])c1 | 516 | 75 |  |
| Nc1ncnc2c1ncn2[C@@H]1O[C@H](CNS(=O)(=O)c2ccc([N+](=O)[O-])cc2Cl)[C@@H](O)[C@H]1O |  | 21 |  |
| Nc1ncnc2c1ncn2[C@@H]1O[C@H](CNS(=O)(=O)c2cccc(Cl)c2)[C@@H](O)[C@H]1O |  | 20 |  |
| CCN(C[C@H]1O[C@@H](n2cnc3c(N)ncnc32)[C@H](O)[C@@H]1O)S(=O)(=O)c1ccc(C)c(Cl)c1 | 56 | 95 | Activity [4]: Active; ΔTm [5]: 11 °C |
| N#Cc1cc(S(=O)(=O)NC[C@H]2O[C@@H](n3cnc4c(N)ncnc43)[C@H](O)[C@@H]2O)ccc1F | 899 | 90 |  |
| COc1ccc(S(=O)(=O)NC[C@H]2O[C@@H](n3cnc4c(N)ncnc43)[C@H](O)[C@@H]2O)cc1C#N | 514 | 100 |  |
| Nc1ncnc2c1ncn2[C@@H]1O[C@H](CNS(=O)(=O)c2ccc(Cl)c(Cl)c2)[C@@H](O)[C@H]1O | 482 | 87 |  |
| COc1ccc(S(=O)(=O)N(CCCCNc2cccc3ccccc23)C[C@H]2O[C@@H](n3cnc4c(N)ncnc43)[C@H](O)[C@@H]2O)cc1[N+](=O)[O-] | 30 | 100 | Activity [4]: Active; ΔTm [5]: 11 °C |
| COc1cc([N+](=O)[O-])ccc1S(=O)(=O)NC[C@H]1O[C@@H](n2cnc3c(N)ncnc32)[C@H](O)[C@@H]1O | 5100 | 77 | IC50 [3]: 25000 nM |

| Structure (SMILES) | IC50 [1] [nM] | inhibition [2] [%] | other results |
| --- | --- | --- | --- |
| CCN(C[C@H]1O[C@@H](n2cnc3c(N)ncnc32)[C@H](O)[C@@H]1O)S(=O)(=O)c1ccc(OC)c(C#N)c1 | 19 | 100 | Activity [4]: Active; ΔTm [5]: 11 °C; fold change (FC) [6]: 2000; Ratio IC50 [7]: > 2000; IC50 [8]: 52800 nM; inhibition (Homo sapiens): Dde |
| CCN(C[C@H]1O[C@@H](n2cnc3c(N)ncnc32)[C@H](O)[C@@H]1O)S(=O)(=O)c1ccc(Br)c([N+](=O)[O-])c1 | 80 | 100 |  |
| CCN(C[C@H]1O[C@@H](n2cnc3c(N)ncnc32)[C@H](O)[C@@H]1O)S(=O)(=O)c1ccc(C(F)(F)F)cc1[N+](=O)[O-] | 5000 | 84 |  |
| CCN(C[C@H]1O[C@@H](n2cnc3c(N)ncnc32)[C@H](O)[C@@H]1O)S(=O)(=O)c1cccc(Cl)c1 | 442 | 65 |  |
| CCN(C[C@H]1O[C@@H](n2cnc3c(N)ncnc32)[C@H](O)[C@@H]1O)S(=O)(=O)c1cccc(C#N)c1 | 960 | 65 |  |
| CCOC(=O)CCCCN(C[C@H]1O[C@@H](n2cnc3c(N)ncnc32)[C@H](O)[C@@H]1O)S(=O)(=O)c1ccc(OC)c([N+](=O)[O-])c1 | 114 | 100 |  |
| N#Cc1cc(S(=O)(=O)NC[C@H]2O[C@@H](n3cnc4c(N)ncnc43)[C@H](O)[C@@H]2O)ccc1Cl | 1010 | 100 |  |
| Cc1ccc(S(=O)(=O)NC[C@H]2O[C@@H](n3cnc4c(N)ncnc43)[C@H](O)[C@@H]2O)cc1Cl | 344 | 90 |  |
| Nc1ncnc2c1ncn2[C@@H]1O[C@H](CNS(=O)(=O)c2ccc([N+](=O)[O-])cc2)[C@@H](O)[C@H]1O | 14100 | 25 | IC50 [3]: 7600 nM |
| Nc1ncnc2c1ncn2[C@@H]1O[C@H](CNS(=O)(=O)c2ccc(F)c([N+](=O)[O-])c2)[C@@H](O)[C@H]1O | 4400 | 87 |  |
| CCc1ccc(S(=O)(=O)NC[C@H]2O[C@@H](n3cnc4c(N)ncnc43)[C@H](O)[C@@H]2O)cc1[N+](=O)[O-] | 244 | 98 |  |
| CCN(C[C@H]1O[C@@H](n2cnc3c(N)ncnc32)[C@H](O)[C@@H]1O)S(=O)(=O)c1ccc(Cl)c(Cl)c1 | 100 | 100 |  |
| CCN(C[C@H]1O[C@@H](n2cnc3c(N)ncnc32)[C@H](O)[C@@H]1O)S(=O)(=O)c1ccc(C)c([N+](=O)[O-])c1 | 38 | 100 |  |
| Cc1ccc(S(=O)(=O)NC[C@H]2O[C@@H](n3cnc4c(N)ncnc43)[C@H](O)[C@@H]2O)cc1[N+](=O)[O-] | 342 | 100 |  |
| CCN(C[C@H]1O[C@@H](n2cnc3c(N)ncnc32)[C@H](O)[C@@H]1O)S(=O)(=O)c1ccc(OC)c([N+](=O)[O-])c1 | 44 | 100 |  |
| Nc1ncnc2c1ncn2[C@@H]1O[C@H](CNS(=O)(=O)c2cccc([N+](=O)[O-])c2)[C@@H](O)[C@H]1O | 3590 | 80 |  |
